Data taken from ChEMBL document CHEMBL3407388, “Synthesis, anticancer activity and molecular docking studies on a series of heterocyclic trans-cyanocombretastatin analogues as antitubulin agents” (2015).

How the values were obtained:
Format in all cases: functional
HL-60(TB) = assay: Cytotoxicity against human HL-60(TB) cells assessed as growth inhibition after 48 hrs by SRB assay; conditions: HL-60, 48 h
Outline: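 NCI 60-cell panel, leukemia subpanel. Five-dose screen at 10-fold dilutions from 10−4 to 10−8 M with 48 h drug exposure. GI50 is the molar concentration giving 50% reduction in net cell growth compared with cell numbers on day 0.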

K562 = assay: Cytotoxicity against human K562 cells assessed as growth inhibition after 48 hrs by SRB assay; conditions: K562, 48 h
Outline: (§1)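 NCI 60-cell panel; compounds passing a single-dose screen (10−5 M, 48 h) were tested at five 10-fold dilutions (10−4 to 10−8 M) with 48 h drug exposure. GI50 is the molar concentration giving 50% reduction in net cell growth relative to cell numbers on day 0.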

MOLT-4 = assay: Cytotoxicity against human MOLT4 cells assessed as growth inhibition after 48 hrs by SRB assay; conditions: MOLT-4, 48 h; outline: as §1
RPMI-8226 = assay: Cytotoxicity against human RPMI8226 cells assessed as growth inhibition after 48 hrs by SRB assay; conditions: RPMI-8226, 48 h; outline: as §1
NCI-H226 = assay: Cytotoxicity against human NCI-H226 cells assessed as growth inhibition after 48 hrs by SRB assay; conditions: NCI-H226, 48 h; outline: as §1
NCI-H23 = assay: Cytotoxicity against human NCI-H23 cells assessed as growth inhibition after 48 hrs by SRB assay; conditions: NCI-H23, 48 h; outline: as §1
COLO 205 = assay: Cytotoxicity against human COLO205 cells assessed as growth inhibition after 48 hrs by SRB assay; conditions: COLO 205, 48 h; outline: as §1
HCC 2998 = assay: Cytotoxicity against human HCC2998 cells assessed as growth inhibition after 48 hrs by SRB assay; conditions: HCC 2998, 48 h; outline: as §1
[1] = Cytotoxicity against human HCT116 cells assessed as growth inhibition after 48 hrs by SRB assay; conditions: HCT-116, 48 h; outline: as §1
[2] = Cytotoxicity against human HCT15 cells assessed as growth inhibition after 48 hrs by SRB assay; conditions: HCT-15, 48 h; outline: as §1
HT-29 = assay: Cytotoxicity against human HT-29 cells assessed as growth inhibition after 48 hrs by SRB assay; conditions: HT-29, 48 h; outline: as §1
KM12 = assay: Cytotoxicity against human KM12 cells assessed as growth inhibition after 48 hrs by SRB assay; conditions: KM12, 48 h; outline: as §1
SW-620 = assay: Cytotoxicity against human SW620 cells assessed as growth inhibition after 48 hrs by SRB assay; conditions: SW-620, 48 h
SF-268 = assay: Cytotoxicity against human SF268 cells assessed as growth inhibition after 48 hrs by SRB assay; conditions: SF-268, 48 h; outline: as §1
SF-295 = assay: Cytotoxicity against human SF295 cells assessed as growth inhibition after 48 hrs by SRB assay; conditions: SF-295, 48 h; outline: as §1
SF-539 = assay: Cytotoxicity against human SF539 cells assessed as growth inhibition after 48 hrs by SRB assay; conditions: SF-539, 48 h; outline: as §1
SNB-19 = assay: Cytotoxicity against human SNB19 cells assessed as growth inhibition after 48 hrs by SRB assay; conditions: SNB-19, 48 h; outline: as §1
SNB-75 = assay: Cytotoxicity against human SNB75 cells assessed as growth inhibition after 48 hrs by SRB assay; conditions: SNB-75, 48 h
U-251 = assay: Cytotoxicity against human U251 cells assessed as growth inhibition after 48 hrs by SRB assay; conditions: U-251, 48 h
LOX IMVI = assay: Cytotoxicity against human LOXIMVI cells assessed as growth inhibition after 48 hrs by SRB assay; outline: as §1
M14 = assay: Cytotoxicity against human M14 cells assessed as growth inhibition after 48 hrs by SRB assay; conditions: M14, 48 h; outline: as §1
MDA-MB-435 = assay: Cytotoxicity against human MDA-MB-435 cells assessed as growth inhibition after 48 hrs by SRB assay; conditions: MDA-MB-435, 48 h; outline: as §1
[3] = Cytotoxicity against human UACC62 cells assessed as growth inhibition after 48 hrs by SRB assay; conditions: UACC-62, 48 h
IGROV-1 = assay: Cytotoxicity against human IGROV1 cells assessed as growth inhibition after 48 hrs by SRB assay; conditions: IGROV-1, 48 h; outline: as §1
[4] = Cytotoxicity against human OVCAR3 cells assessed as growth inhibition after 48 hrs by SRB assay; conditions: OVCAR-3, 48 h; outline: as §1
[5] = Cytotoxicity against human OVCAR4 cells assessed as growth inhibition after 48 hrs by SRB assay; conditions: OVCAR-4, 48 h; outline: as §1
[6] = Cytotoxicity against human OVCAR5 cells assessed as growth inhibition after 48 hrs by SRB assay; conditions: OVCAR-5, 48 h; outline: as §1
[7] = Cytotoxicity against human OVCAR8 cells assessed as growth inhibition after 48 hrs by SRB assay; conditions: OVCAR-8, 48 h; outline: as §1
[8] = Cytotoxicity against human NCI-ADR-RES cells assessed as growth inhibition after 48 hrs by SRB assay; outline: as §1
SK-OV-3 = assay: Cytotoxicity against human SKOV3 cells assessed as growth inhibition after 48 hrs by SRB assay; conditions: SK-OV-3, 48 h; outline: as §1
786-0 = assay: Cytotoxicity against human 786-0 cells assessed as growth inhibition after 48 hrs by SRB assay; conditions: 786-0, 48 h; outline: as §1
A498 = assay: Cytotoxicity against human A498 cells assessed as growth inhibition after 48 hrs by SRB assay; conditions: A498, 48 h; outline: as §1
CAKI-1 = assay: Cytotoxicity against human Caki1 cells assessed as growth inhibition after 48 hrs by SRB assay; conditions: CAKI-1, 48 h; outline: as §1
RXF 393 = assay: Cytotoxicity against human RXF393 cells assessed as growth inhibition after 48 hrs by SRB assay; conditions: RXF 393, 48 h; outline: as §1
SN12C = assay: Cytotoxicity against human SN12C cells assessed as growth inhibition after 48 hrs by SRB assay; outline: as §1
TK-10 = assay: Cytotoxicity against human TK10 cells assessed as growth inhibition after 48 hrs by SRB assay; conditions: TK-10, 48 h
[9] = Cytotoxicity against human UO31 cells assessed as growth inhibition after 48 hrs by SRB assay; conditions: UO-31, 48 h
[10] = Cytotoxicity against human PC3 cells assessed as growth inhibition after 48 hrs by SRB assay; conditions: PC-3, 48 h; outline: as §1
DU-145 = assay: Cytotoxicity against human DU145 cells assessed as growth inhibition after 48 hrs by SRB assay; conditions: DU-145, 48 h; outline: as §1
MCF7 = assay: Cytotoxicity against human MCF7 cells assessed as growth inhibition after 48 hrs by SRB assay; conditions: MCF7, 48 h; outline: as §1
MDA-MB-231 = assay: Cytotoxicity against human MDA-MB-231 cells assessed as growth inhibition after 48 hrs by SRB assay; conditions: MDA-MB-231, 48 h; outline: as §1
[11] = Cytotoxicity against human Hs578T cells assessed as growth inhibition after 48 hrs by SRB assay; conditions: Hs-578T; outline: as §1
BT-549 = assay: Cytotoxicity against human BT549 cells assessed as growth inhibition after 48 hrs by SRB assay; conditions: BT-549, 48 h; outline: as §1

`COc1cc(/C(C#N)=C/c2cc3ccccc3n2Cc2ccc(C#N)cc2)cc(OC)c1OC` gave a GI50 (HL-60(TB)) of 0.031 µM, a GI50 (K562) of 0.039 µM and a GI50 (MOLT-4) of 0.274 µM. It also gave a GI50 (RPMI-8226) of 0.199 µM, a GI50 (NCI-H226) of 14.5 µM and a GI50 (NCI-H23) of 0.246 µM. It also gave a GI50 (COLO 205) of 0.097 µM, a GI50 (HCC 2998) of 0.265 µM and a GI50 [1] of 0.047 µM. The GI50 [2] was 0.089 µM, the GI50 (HT-29) was 0.048 µM and the GI50 (KM12) was 0.047 µM. It also gave a GI50 (SW-620) of 0.048 µM, a GI50 (SF-268) of 0.086 µM and a GI50 (SF-295) of 0.037 µM. The GI50 (SF-539) was 0.039 µM, the GI50 (SNB-19) was 0.085 µM and the GI50 (SNB-75) was 0.039 µM. It also gave a GI50 (U-251) of 0.044 µM, a GI50 (LOX IMVI) of 0.09 µM and a GI50 (M14) of 0.056 µM. It also gave a GI50 (MDA-MB-435) of 0.024 µM, a GI50 [3] of 0.058 µM and a GI50 (IGROV-1) of 0.183 µM. The GI50 [4] was 0.042 µM, the GI50 [5] was 0.672 µM and the GI50 [6] was 0.259 µM. It also gave a GI50 [7] of 0.124 µM, a GI50 [8] of 0.073 µM and a GI50 (SK-OV-3) of 0.087 µM. It also gave a GI50 (786-0) of 0.137 µM, a GI50 (A498) of 0.029 µM and a GI50 (CAKI-1) of 0.035 µM. For the same compound, the GI50 (RXF 393) was 0.055 µM, the GI50 (SN12C) was 0.269 µM and the GI50 (TK-10) was 20.1 µM. The GI50 [9] was 0.201 µM, the GI50 [10] was 0.105 µM and the GI50 (DU-145) was 0.207 µM. For the same compound, the GI50 (MCF7) was 0.039 µM, the GI50 (MDA-MB-231) was 0.294 µM and the GI50 [11] was 0.092 µM. The GI50 (BT-549) was 0.109 µM.
With `COc1cc(/C(C#N)=C/c2c[nH]c3ccccc23)cc(OC)c1OC` the GI50 (HL-60(TB)) was 0.048 µM, the GI50 (K562) was 0.04 µM and the GI50 (MOLT-4) was 0.131 µM. For the same compound, the GI50 (RPMI-8226) was 0.231 µM, the GI50 (NCI-H226) was 0.194 µM and the GI50 (NCI-H23) was 0.133 µM. It also gave a GI50 (COLO 205) of 0.474 µM, a GI50 (HCC 2998) of 0.107 µM and a GI50 [1] of 0.048 µM. It also gave a GI50 [2] of 0.051 µM, a GI50 (HT-29) of 0.038 µM and a GI50 (KM12) of 0.043 µM. The GI50 (SW-620) was 0.047 µM, the GI50 (SF-268) was 2.54 µM and the GI50 (SF-295) was 0.042 µM. It also gave a GI50 (SF-539) of 0.099 µM, a GI50 (SNB-19) of 0.076 µM and a GI50 (SNB-75) of 0.042 µM. For the same compound, the GI50 (U-251) was 0.05 µM, the GI50 (LOX IMVI) was 0.075 µM and the GI50 (M14) was 0.053 µM. For the same compound, the GI50 (MDA-MB-435) was 0.024 µM, the GI50 [3] was 0.048 µM and the GI50 (IGROV-1) was 0.417 µM. It also gave a GI50 [4] of 0.033 µM, a GI50 [5] of 0.338 µM and a GI50 [6] of 10.6 µM. For the same compound, the GI50 [7] was 0.121 µM, the GI50 [8] was 0.039 µM and the GI50 (SK-OV-3) was 0.051 µM. The GI50 (786-0) was 0.09 µM, the GI50 (A498) was 0.035 µM and the GI50 (CAKI-1) was 0.058 µM. It also gave a GI50 (RXF 393) of 0.036 µM, a GI50 (SN12C) of 0.699 µM and a GI50 (TK-10) of 11.1 µM. The GI50 [9] was 1.41 µM, the GI50 [10] was 0.054 µM and the GI50 (DU-145) was 0.132 µM. It also gave a GI50 (MCF7) of 0.034 µM, a GI50 (MDA-MB-231) of 0.245 µM and a GI50 [11] of 0.131 µM. The GI50 (BT-549) was 1.94 µM.
